Data set [1] has as its target T1, Aldehyde oxidase (Homo sapiens, UniProt Q06278).
T1 sequence (Q06278 whole entry): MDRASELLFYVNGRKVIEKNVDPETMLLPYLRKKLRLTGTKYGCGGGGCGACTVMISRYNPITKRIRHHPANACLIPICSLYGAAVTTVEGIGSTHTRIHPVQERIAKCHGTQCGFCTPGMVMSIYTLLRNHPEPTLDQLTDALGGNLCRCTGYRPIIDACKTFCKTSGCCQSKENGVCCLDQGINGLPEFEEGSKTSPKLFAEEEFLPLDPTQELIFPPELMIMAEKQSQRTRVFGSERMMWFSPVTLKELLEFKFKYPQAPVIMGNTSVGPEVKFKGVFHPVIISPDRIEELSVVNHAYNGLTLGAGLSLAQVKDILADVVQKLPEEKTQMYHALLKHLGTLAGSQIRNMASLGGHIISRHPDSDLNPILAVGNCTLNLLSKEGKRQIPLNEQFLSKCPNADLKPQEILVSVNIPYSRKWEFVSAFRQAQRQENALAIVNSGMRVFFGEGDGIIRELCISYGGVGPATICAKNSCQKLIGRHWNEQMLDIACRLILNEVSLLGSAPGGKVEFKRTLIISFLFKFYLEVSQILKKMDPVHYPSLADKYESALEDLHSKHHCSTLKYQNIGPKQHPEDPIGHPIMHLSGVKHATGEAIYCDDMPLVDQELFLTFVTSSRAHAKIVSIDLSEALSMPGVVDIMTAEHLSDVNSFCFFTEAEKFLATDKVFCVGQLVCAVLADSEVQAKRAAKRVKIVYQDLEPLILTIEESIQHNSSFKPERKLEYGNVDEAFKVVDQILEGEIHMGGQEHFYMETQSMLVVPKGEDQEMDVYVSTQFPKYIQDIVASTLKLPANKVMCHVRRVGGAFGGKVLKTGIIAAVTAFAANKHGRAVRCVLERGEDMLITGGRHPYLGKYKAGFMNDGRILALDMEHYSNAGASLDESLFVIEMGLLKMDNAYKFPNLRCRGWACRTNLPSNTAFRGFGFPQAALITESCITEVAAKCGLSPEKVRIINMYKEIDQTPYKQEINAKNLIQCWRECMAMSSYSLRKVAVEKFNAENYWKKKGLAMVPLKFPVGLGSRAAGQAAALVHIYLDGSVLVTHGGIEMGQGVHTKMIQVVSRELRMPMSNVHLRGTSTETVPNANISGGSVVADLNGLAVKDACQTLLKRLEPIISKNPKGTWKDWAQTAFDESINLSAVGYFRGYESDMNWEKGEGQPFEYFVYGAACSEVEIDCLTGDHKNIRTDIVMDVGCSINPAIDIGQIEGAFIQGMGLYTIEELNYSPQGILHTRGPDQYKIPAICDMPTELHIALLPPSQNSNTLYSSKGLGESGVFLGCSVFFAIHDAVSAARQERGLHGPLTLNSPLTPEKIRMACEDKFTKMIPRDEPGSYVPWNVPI
Description: Retention time in cryopreserved human hepatocytes assessed as aldehyde oxidase-mediated metabolite formation treated with 10 uM of carbazeran by LC-MS extracted ion chromatogram analysis. It counts as ADME, cell-based, Hepatocyte. Summed up:
(§1)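 Cryopreserved human hepatocytes (lot OOO) were thawed for ~2 min at 37°C, diluted 1/50 in warm recovery medium or WME, spun at 100 x g for 6 min, and resuspended in WME at a final 2.0 x 10^6 cells/mL. They were incubated with 10 µM substrate for 120 min at 37°C. Reactions were stopped with two volumes of cold acetonitrile, then spun, dried under N2 and reconstituted. Read-out was positive-ESI Orbitrap LC-MS extracted ion chromatograms.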

Data set [2] has as its target T1, Aldehyde oxidase. Nature of the data set: Retention time in cryopreserved human hepatocytes assessed as aldehyde oxidase-mediated metabolite formation treated with 10 uM of O6-benzylguanine by LC-MS extracted ion chromatogram analysis. It counts as ADME, cell-based, Hepatocyte. The procedure, abridged: as §1
In data set [3] the target is T1, Aldehyde oxidase. Nature of the data set: Drug level in cryopreserved human hepatocytes assessed as aldehyde oxidase-mediated metabolite formation treated with 10 uM of BIBU1476 by LC-MS extracted ion chromatogram analysis. The data set is classed as ADME, cell-based, Hepatocyte.
Data set [4] deals with T1, Aldehyde oxidase. Nature of the data set: Drug level in cryopreserved human hepatocytes assessed as aldehyde oxidase-mediated metabolite formation treated with 10 uM of BIBX1382 by LC-MS extracted ion chromatogram analysis. The data set is classed as ADME, cell-based, Hepatocyte. Summed up:
as §1

Data set [5] addresses T1, Aldehyde oxidase. Nature of the data set: Drug metabolism in cryopreserved human hepatocytes assessed as aldehyde oxidase-mediated 3-(8-(3-chloro-4-fluorophenylamino)-6-oxo-6,7-dihydropyrimido[5,4-d]pyrimidin-2-ylamino)pent-4-en-1-ylium formation at 10 uM by LC-MS extracted ion chromatogram analysis. It counts as ADME, cell-based, Hepatocyte. Summed up: as §1
Data set [6] addresses T1, Aldehyde oxidase. Description: Drug metabolism in cryopreserved human hepatocytes assessed as aldehyde oxidase-mediated 8-(3-chloro-4-fluorophenylamino)-2-imino-6-oxo-2,3,5,6-tetrahydropyrimido[5,4-d]pyrimidin-3-ium formation at 10 uM by LC-MS extracted ion chromatogram analysis. The data set is classed as ADME, cell-based, Hepatocyte. The procedure, abridged:
as §1

For data set [7], the target named is T1, Aldehyde oxidase. Description: Drug metabolism in cryopreserved human hepatocytes assessed as aldehyde oxidase-mediated N-(but-1-en-2-yl)-8-(3-chloro-4-fluorophenylamino)-6-oxo-6,7-dihydropyrimido[5,4-d]pyrimidin-2-aminium formation at 10 uM by LC-MS extracted ion chromatogram analysis. The data set is classed as ADME, cell-based, Hepatocyte. The procedure, abridged:
as §1

The target in data set [8] is T1, Aldehyde oxidase. Description: Drug metabolism in cryopreserved human hepatocytes assessed as aldehyde oxidase-mediated parent compound retention time at 10 uM by LC-MS extracted ion chromatogram analysis. The data set is classed as ADME, cell-based, Hepatocyte. The procedure, abridged: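 Cryopreserved human hepatocytes (lot OOO) were thawed for ~2 min at 37°C, diluted 1/50 in warm recovery medium or WME, spun at 100 x g for 6 min, and resuspended in WME at a final 2.0 x 10^6 cells/mL. Reactions were stopped with two volumes of cold acetonitrile, then spun, dried under N2 and reconstituted. Read-out was positive-ESI Orbitrap LC-MS extracted ion chromatograms.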

Data set [9] concerns the target T1, Aldehyde oxidase. Nature of the data set: Retention time in cryopreserved human hepatocytes assessed as aldehyde oxidase-mediated metabolite formation treated with 10 uM of zaleplon by LC-MS extracted ion chromatogram analysis. The data set is classed as ADME, cell-based, Hepatocyte. Summed up: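 Cryopreserved human hepatocytes (Lot OOO), thawed at 37°C, spun at 100 x g, resuspended in Williams' Medium E, then incubated at 2.0 x 10^6 cells/mL with 10 µM substrate for 120 min at 37°C. Quenched with two volumes of cold acetonitrile, centrifuged, supernatant dried under N2 and reconstituted in 85:15 water/acetonitrile (0.1% formic acid). Analysed by high-resolution ESI-positive Orbitrap LC-MS using extracted ion chromatograms.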

Data set [10] deals with T1, Aldehyde oxidase. Description: Retention time in cryopreserved human hepatocytes assessed as aldehyde oxidase-mediated metabolite formation treated with 10 uM of XK-469 by LC-MS extracted ion chromatogram analysis. The data set is classed as ADME, cell-based, Hepatocyte. Summed up:
as §1

A further data set in a line: clinical. The following applies: human, in vivo.
Data set [11] concerns the target T1, Aldehyde oxidase. Nature of the data set: Drug metabolism in cryopreserved human hepatocytes assessed as aldehyde oxidase-mediated metabolite formation at 10 uM by LC-MS extracted ion chromatogram analysis in presence of hydralazine.
Data set [12] is described as follows: Oral bioavailability in human. It counts as ADME, organism-based. Conditions: in vivo.
In data set [13] the target is T1, Aldehyde oxidase. Nature of the data set: Drug metabolism in cryopreserved human hepatocytes assessed as aldehyde oxidase-mediated 3-(8-(3-chloro-4-fluorophenylamino)pyrimido[5,4-d]pyrimidin-2-ylamino)pent-4-en-1-ylium formation at 10 uM by LC-MS extracted ion chromatogram analysis. It counts as ADME, cell-based, Hepatocyte. Summed up:
as §1

In data set [14] the target is T1, Aldehyde oxidase. Nature of the data set: Drug metabolism in cryopreserved human hepatocytes assessed as aldehyde oxidase-mediated N-(but-1-en-2-yl)-8-(3-chloro-4-fluorophenylamino)pyrimido[5,4-d]pyrimidin-2-aminium formation at 10 uM by LC-MS extracted ion chromatogram analysis. The data set is classed as ADME, cell-based, Hepatocyte. The procedure, abridged: as §1

Data set [15] has as its target T1, Aldehyde oxidase. Description: Drug metabolism in cryopreserved human hepatocytes assessed as aldehyde oxidase-mediated 8-(3-chloro-4-fluorophenylamino)-2-imino-2,3-dihydropyrimido[5,4-d]pyrimidin-3-ium formation at 10 uM by LC-MS extracted ion chromatogram analysis. It counts as ADME, cell-based, Hepatocyte. Summed up: as §1

Bounds are passed on as bounds.

Consider `CCNC(=O)OC1CCN(c2n[nH]c(=O)c3cc(OC)c(OC)cc23)CC1`, for which the Retention_time at Aldehyde oxidase [1] came out at 13.9 min. For `Nc1nc(OCc2ccccc2)c2[nH]c(O)nc2n1`, the Retention_time at Aldehyde oxidase [2] is recorded as 12.5 min. As to `N=c1nc2c(Nc3ccc(F)c(Cl)c3)nc(=O)[nH]c2c[nH]1`, the Drug metabolism result at Aldehyde oxidase [3] was “metabolite_detected”. On the same count and under the same terms, in the case of `C=C(CC)Nc1ncc2nc(=O)[nH]c(Nc3ccc(F)c(Cl)c3)c2n1` it was “metabolite_detected”.

For the compound `Nc1ncc2ncnc(Nc3ccc(F)c(Cl)c3)c2n1`, on Aldehyde oxidase [4], the Drug metabolism entry is recorded as “metabolite_detected”. As for `CN1CCC(Nc2ncc3nc(=O)[nH]c(Nc4ccc(F)c(Cl)c4)c3n2)CC1`, the Drug metabolism result on Aldehyde oxidase [5], at Aldehyde oxidase [6] and at Aldehyde oxidase [7] was “metabolite_detected” throughout. Besides, the Retention time at Aldehyde oxidase [8] was 10.7 min. For the compound `C=C(CC)Nc1ncc2ncnc(Nc3ccc(F)c(Cl)c3)c2n1`, the Drug metabolism entry on Aldehyde oxidase [4] is given as “metabolite_detected”. For the compound `CCN(C(C)=O)c1cccc(-c2cc(=O)[nH]c3c(C#N)cnn23)c1`, the Retention_time on Aldehyde oxidase [9] came out at 12.7 min. As for `C[C@@H](Oc1ccc(OC2N=c3cc(Cl)ccc3=NC2=O)cc1)C(=O)O` (some centres undefined), the Retention_time on Aldehyde oxidase [10] was found to be 15.7 min.

`C=CC(CC)Nc1ncc2nc(=O)[nH]c(Nc3ccc(F)c(Cl)c3)c2n1` (centres undefined): on Aldehyde oxidase [3], the Drug metabolism entry is “metabolite_detected”.

`C=CC(CC)Nc1ncc2ncnc(Nc3ccc(F)c(Cl)c3)c2n1` (centres undefined): the Drug metabolism entry on Aldehyde oxidase [4] is on record as “metabolite_detected”. `Nc1nc(OCc2ccccc2)c2[nH]cnc2n1` [6-O-BENZYLGUANINE] showed a clearance in “clinical” of 15.6 mL/min/kg. Besides, on Aldehyde oxidase [8], the Retention_time amounted to 10.5 min. Besides, at Aldehyde oxidase [11], the Drug metabolism entry is listed as “metabolite_not_detected”. On to `CCNC(=O)OC1CCN(c2nncc3cc(OC)c(OC)cc23)CC1` [CARBAZERAN], for which the bioavailability in data set [12] was below 5%.

`CN1CCC(Nc2ncc3ncnc(Nc4ccc(F)c(Cl)c4)c3n2)CC1` [FALNIDAMOL]: the Drug metabolism result at Aldehyde oxidase [13] is “metabolite_detected”; on Aldehyde oxidase [14], “metabolite_detected”; at Aldehyde oxidase [15] it was “metabolite_detected”; at Aldehyde oxidase [11], “metabolite_not_detected”. Further, in [12], the bioavailability worked out at 2%. The clearance in the data set “clinical” is 25 mL/min/kg. Further, the Retention time on Aldehyde oxidase [8] was 12.5 min. `C[C@@H](Oc1ccc(Oc2cnc3ccc(Cl)cc3n2)cc1)C(=O)O` [R(+)XK469] had a clearance in the data set “clinical” below 1 mL/min/kg. In addition, on Aldehyde oxidase [8], the Retention_time was determined as 17.4 min.

As to `CCN(C(C)=O)c1cccc(-c2ccnc3c(C#N)cnn23)c1` [ZALEPLON], the clearance in the data set “clinical” was found to be 15.7 mL/min/kg. Besides, the Retention_time on Aldehyde oxidase [8] is on record as 14.5 min.
